This note sets out measurements from ChEMBL document CHEMBL3259653, “Potent and selective inhibitors of human reticulocyte 12/15-lipoxygenase as anti-stroke therapies” (J Med Chem, 2014).

Each structure is given as a SMILES string. Active and inactive are the calls of the source. No cut-off for these calls is given here. A value given as a limit tells only on which side of the number the result lay.

Data set [1] has as its target T1, Polyunsaturated fatty acid lipoxygenase ALOX15 (Mus musculus) (UniProt P39654).
T1 sequence (whole entry): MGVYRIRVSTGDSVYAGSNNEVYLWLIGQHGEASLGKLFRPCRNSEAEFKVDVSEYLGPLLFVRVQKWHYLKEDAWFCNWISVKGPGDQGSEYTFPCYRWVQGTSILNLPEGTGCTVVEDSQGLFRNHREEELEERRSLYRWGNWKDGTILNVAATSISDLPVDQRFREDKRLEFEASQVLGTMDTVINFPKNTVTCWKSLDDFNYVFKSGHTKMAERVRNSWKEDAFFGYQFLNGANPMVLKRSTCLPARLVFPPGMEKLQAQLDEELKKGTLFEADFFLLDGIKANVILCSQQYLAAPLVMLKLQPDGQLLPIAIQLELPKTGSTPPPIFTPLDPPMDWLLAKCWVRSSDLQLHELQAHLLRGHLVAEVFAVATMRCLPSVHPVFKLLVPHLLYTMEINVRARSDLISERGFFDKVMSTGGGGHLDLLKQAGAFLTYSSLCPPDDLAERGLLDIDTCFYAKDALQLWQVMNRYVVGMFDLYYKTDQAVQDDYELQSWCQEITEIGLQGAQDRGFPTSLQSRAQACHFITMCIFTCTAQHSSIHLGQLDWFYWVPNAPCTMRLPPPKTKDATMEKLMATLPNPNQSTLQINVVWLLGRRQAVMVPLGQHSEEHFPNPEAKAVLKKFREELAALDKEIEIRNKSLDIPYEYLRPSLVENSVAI
Put plainly: Inhibition of 12/15-lipoxygenase in mouse HT22 cells assessed as reduction of 12-HETE production at 10 uM after 24 hrs by HPLC/MS analysis. The data set is classed as cell-based. The conditions noted are these: HT-22. Put shortly:
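HT22 cells were grown in 75 cm² flasks in phenol red-free DMEM with 5% FBS and treated at 50–70% confluence with 5 mM glutamate with or without compound. After 24 h the eicosanoid fraction of the medium was isolated on a C-18 cartridge. 12-HETE was quantified by HPLC/MS against a 12(S)-HETE standard curve.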

The test system of data set [2] is Plasma. Description: Cmax in CD1 mouse plasma at 30 mg/kg, ip. In kind it is ADME, organism-based. The arrangement: dose 30 mg/kg, route intraperitoneal. The conditions noted are these: in vivo. The procedure, abridged: (§1)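 Male CD1 mice, 6–8 weeks old, given a single 30 mg/kg IP dose formulated as a solution in 10% Solutol, 10% Cremophor EL and 20% PEG 400 in saline. Plasma and brain were sampled at eight time points over 24 h, in triplicate. Study run at a contract lab.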

In data set [3] the test system is Liver. Description: Half life in mouse liver microsomes in presence of NADPH. The data set is classed as ADME. The procedure, abridged: (§2)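 Rat or mouse liver microsomes were incubated with NADPH, and half-life was taken from compound depletion. Run at a contract lab.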
The test system of data set [4] is Brain. Description: Cmax in CD1 mouse brain at 30 mg/kg, ip. In kind it is ADME, organism-based. Set-up: dose 30 mg/kg, route intraperitoneal. The conditions noted are these: in vivo. The procedure, abridged: as §1
In data set [5] the test system is Brain. Put plainly: Half life in CD1 mouse brain at 30 mg/kg, ip. In kind it is ADME, organism-based. Set-up: dose 30 mg/kg, route intraperitoneal. The conditions noted are these: in vivo. The procedure, abridged:
as §1

Data set [6] deals with Liver microsome. Put plainly: Metabolic stability in rat liver microsomes measured over 1 hr in absence of NADPH. In kind it is ADME. The procedure, abridged: (§3)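 Liver microsomes (mouse or rat) were incubated without NADPH over a 1 h period, and compound degradation was followed. Run at a contract lab.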
Data set [7] concerns the target T1, Polyunsaturated fatty acid lipoxygenase ALOX15 (Mus musculus). Description: Inhibition of 12/15-lipoxygenase in mouse HT22 cells assessed as protection against glutamate-induced cell death after 24 hrs by LDH release assay. The data set is classed as cell-based. The conditions noted are these: HT-22. The procedure, abridged:
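HT22 mouse hippocampal cells were grown in DMEM with 10% FBS and penicillin/streptomycin, seeded at 1 × 10^4 cells/well and treated 18 h later at 50–70% confluence. Medium was exchanged for fresh medium with 5 mM glutamate plus compound or DMSO (≤0.1% final). Death was scored as percent LDH released to the medium versus the cell extract, background-subtracted.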
Background: Release of lactate dehydrogenase indicates damage to the cell membrane.

For data set [8], the system named is Liver microsome. Put plainly: Half life in rat liver microsomes in presence of NADPH. The data set is classed as ADME. Put shortly:
as §2
Background: Liver microsomes are a subcellular fraction often used to study metabolism.

The nature of data set [9]: Stability of the compound in buffer at pH 9 measured over 48 hrs. The data set is classed as physicochemical. The conditions noted are these: pH 9, 48 h.
The test system of data set [10] is Liver. Put plainly: Metabolic stability in mouse liver microsomes measured over 1 hr in absence of NADPH. The data set is classed as ADME. Put shortly: as §3
The target in data set [11] is T2, Prostaglandin G/H synthase 1 (Ovis aries) (UniProt P05979).
T2 sequence (whole entry): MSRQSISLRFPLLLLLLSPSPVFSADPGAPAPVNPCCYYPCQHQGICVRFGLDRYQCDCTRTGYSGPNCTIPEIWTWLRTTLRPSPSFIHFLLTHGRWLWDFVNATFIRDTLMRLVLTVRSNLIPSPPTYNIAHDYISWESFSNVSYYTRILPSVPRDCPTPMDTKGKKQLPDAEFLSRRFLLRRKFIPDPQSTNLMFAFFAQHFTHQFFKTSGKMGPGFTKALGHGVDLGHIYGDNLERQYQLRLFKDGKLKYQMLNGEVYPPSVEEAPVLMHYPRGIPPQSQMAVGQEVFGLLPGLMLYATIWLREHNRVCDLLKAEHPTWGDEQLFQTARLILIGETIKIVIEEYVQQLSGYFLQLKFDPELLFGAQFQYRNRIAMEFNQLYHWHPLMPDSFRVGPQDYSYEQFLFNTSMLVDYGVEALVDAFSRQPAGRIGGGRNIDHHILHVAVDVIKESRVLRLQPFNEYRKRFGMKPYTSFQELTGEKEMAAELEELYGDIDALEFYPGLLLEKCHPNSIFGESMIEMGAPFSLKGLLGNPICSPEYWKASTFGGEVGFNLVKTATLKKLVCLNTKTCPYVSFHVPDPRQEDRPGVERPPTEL
Put plainly: Inhibition of ovine COX-1 using arachidonic acid as substrate assessed as consumption of oxygen at 5 uM preincubated for 5 mins followed by substrate addition by oxygen electrode-based assay relative to control. The procedure, abridged:
(§4)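 COX-1 or COX-2 (2–5 μg) in 0.1 M Tris-HCl pH 8.0 with 5 mM EDTA, 2 mM phenol and 1 μM hematin at 37 °C. Inhibitor was preincubated 5 min, then 100 μM arachidonic acid was added. Oxygen consumption was read on an oxygen electrode, and percent inhibition was calculated against a DMSO control, with indomethacin as positive control.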

The nature of data set [12]: Stability of the compound in DPBS buffer at pH 7.4 measured over 48 hrs. In kind it is physicochemical. The conditions noted are these: pH 7.4, 48 h.
Data set [13] deals with Plasma. Put plainly: Half life in CD1 mouse plasma at 30 mg/kg, ip. The conditions noted are these: in vivo. In kind it is ADME, organism-based. The arrangement: dose 30 mg/kg, route intraperitoneal. The procedure, abridged: as §1
Data set [14] deals with T3, Prostaglandin G/H synthase 2 (Homo sapiens) (UniProt P35354).
T3 sequence (whole entry): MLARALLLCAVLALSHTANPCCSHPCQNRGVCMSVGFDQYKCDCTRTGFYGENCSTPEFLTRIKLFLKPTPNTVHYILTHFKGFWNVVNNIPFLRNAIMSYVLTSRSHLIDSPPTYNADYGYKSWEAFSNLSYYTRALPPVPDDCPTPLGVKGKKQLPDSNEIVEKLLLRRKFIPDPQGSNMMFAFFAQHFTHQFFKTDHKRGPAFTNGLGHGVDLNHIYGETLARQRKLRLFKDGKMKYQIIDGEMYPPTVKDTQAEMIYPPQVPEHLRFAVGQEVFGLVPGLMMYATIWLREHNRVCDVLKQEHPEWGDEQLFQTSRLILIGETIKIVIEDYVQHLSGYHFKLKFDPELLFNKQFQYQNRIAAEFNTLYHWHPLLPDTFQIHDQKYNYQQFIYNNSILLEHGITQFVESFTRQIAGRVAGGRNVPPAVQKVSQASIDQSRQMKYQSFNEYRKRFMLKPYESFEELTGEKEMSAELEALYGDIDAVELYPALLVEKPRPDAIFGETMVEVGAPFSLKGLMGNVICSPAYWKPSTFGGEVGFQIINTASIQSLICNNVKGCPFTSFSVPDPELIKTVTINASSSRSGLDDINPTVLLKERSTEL
Description: Inhibition of human COX-2 using arachidonic acid as substrate assessed as consumption of oxygen at 5 uM preincubated for 5 mins followed by substrate addition by oxygen electrode-based assay relative to control. Put shortly:
as §4

In data set [15] the test system is Mus musculus. Put plainly: Neuroprotective activity in C57BL6J mouse distal middle cerebral artery occlusion model of permanent focal ischemia assessed as reduction in infarct size at 50 mg/kg, ip administered 2 hrs post ischemia induction measured after 24 hrs by TTC staining relative to vehicle-treated control. In kind it is functional. The arrangement: scale not given: the % may be the effect or the level left. The conditions noted are these: route intraperitoneal. Put shortly: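 FeCl3-induced distal MCA occlusion: 10% FeCl3-saturated filter paper on intact dura along MCA under 1.5% isoflurane in N2O/O2, body temperature held at 37 ± 0.3 °C, rCBF followed by laser doppler for 3 h. Compound or DMSO vehicle given IP after 2 h ischemia. Sacrifice at 24 h; TTC staining of 1 mm slices, indirect infarct volume; surgeon and assessor blinded.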

Data set [16] is described as follows: Metabolic stability in mouse plasma assessed as compound remaining measured at 2 hrs. In kind it is ADME, cell-free. The conditions noted are these: read-out: Stability. Put shortly:
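Compound was incubated in mouse plasma, and the percent remaining was measured at 2 h. Run at a contract lab.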

Data set [17] is described as follows: Stability of the compound in buffer at pH 2 measured over 48 hrs. The data set is classed as physicochemical. The conditions noted are these: pH 2, 48 h.

Turning to `CNc1oc(-c2cccc3ccccc23)nc1C#N`, the inhibition entry in [1] is “Active”. The Cmax in [2] worked out at 13.8 µM; in data set [4], 28.8 µM. The t1/2 came to 5.5 min in data set [3], 60 min in [5], 18 min in data set [8] and 66 min in data set [13]. The Stability result in [6], in data set [9], in data set [10], in data set [12] and in data set [17] was “Stable” throughout. Further, the inhibition entry in [7] was “Dose-dependent effect”; in data set [11], below 10%; in data set [14] it was below 10%. For the same compound, the Activity in data set [15] is 30%. Also, the remaining at 2 h in data set [16] worked out at 100%.

The term inhibition denotes the percentage by which the read-out fell short of the control. As a reminder, the Cmax is the maximum level reached in the sampled fluid or tissue.
